Laboratory results: publication PMC8052301 (Biochemical and biophysical research communications, 2021)
Ends that are not written are not given here. * marks the point of attachment. FITC = O=C1OC2(c3ccc(O)cc3Oc3cc(O)ccc32)c2ccc(NC(=S)*)cc21; Ahx = NCCCCCC(=O)O

Columns and labels:
IP3R1 = settings: ref [3]; cited from earlier work
3F-Bok^WT = assay: Anti-HA IP of IP3R1-HA constructs and co-IP of 3F-Bok^WT from HEK-3KO cells; type: cell-based, mouse; settings: IP3R1-HA and 3F-Bok co-transfected, immunoblot
How it was run: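 Cotransfection uses full-length C-terminally HA-tagged mouse IP3R1 and N-terminally 3xFlag-tagged mouse Bok, with 1-2 μg cDNA and PEI, in HEK-3KO cells seeded at 6-8x10^5/well and transfected ~24 h later. Rabbit anti-HA precipitates from lysates. Blots of precipitates and inputs are probed with mouse anti-HA and anti-Bok, with p97 as input loading control. Detection is by ECL after SDS-PAGE and nitrocellulose transfer.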

HS-HA = assay: FP of FITC-conjugated peptide with negative control HS-HA; type: binding; settings: PBS pH 7.4 / 0.1% BSA, FITC-IP3R1^1898-1940
HS-Bok = target: T1, HS-Bok (Mus musculus, UniProt O35425); assay: Fluorescence polarization; type: binding; settings: FP, PBS pH 7.4 / 0.1% BSA
T1 sequence (O35425 1-213): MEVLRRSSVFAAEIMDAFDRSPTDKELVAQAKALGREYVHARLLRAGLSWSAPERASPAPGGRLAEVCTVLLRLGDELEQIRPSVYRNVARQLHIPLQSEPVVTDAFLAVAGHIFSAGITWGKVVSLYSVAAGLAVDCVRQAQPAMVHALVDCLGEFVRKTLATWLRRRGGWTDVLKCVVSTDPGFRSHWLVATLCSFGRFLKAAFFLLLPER

HEK-3KO cells = assay: Cellular fractionation into cytosol and crude membrane, immunoblot; type: cell-based; settings: for localization on co-expression of IP3R1-HA^WT and 3F-Bok^WT: IP3R1-HA^WT and 3F-Bok^WT co-expressed; for localization, expressed alone: cytosol / membrane fractions
How it was run: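 HEK-3KO cells are PEI-transfected (1-2 μg cDNA) with tagged mouse constructs, harvested in ice-cold homogenization buffer and sonicated. They are then spun at 20,000xg for 60 min at 4°C. The supernatant gives the cytosol fraction, and the pellet, resuspended in buffer, gives crude membranes. Fractions go through SDS-PAGE and ECL immunoblot, with transaldolase as the cytosol marker and Hrd1 as the membrane marker.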

3F-Bok^ΔTM = assay: Anti-HA IP and co-IP of TM domain-lacking constructs from HEK-3KO cells; type: cell-based, mouse; settings: immunoblot
How it was run: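 HEK-3KO cells (6-8x10^5/well) are transfected ~24 h after seeding with 1-2 μg cDNA using PEI. Constructs are mouse IP3R1 with a C-terminal HA tag, truncated to aa 1-2264, and mouse Bok with an N-terminal 3xFlag tag, truncated to aa 1-187. Lysates are immunoprecipitated with rabbit anti-HA. Samples are heated (37°C 30 min or boiled 5 min), run on SDS-PAGE, blotted to nitrocellulose and detected by ECL. p97 is the input loading control.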

[1] = target: FITC-IP3R1^1898-1929 (mouse) (UniProt P11881); assay: fluorescence polarisation
[2] = target: FITC-IP3R1^1898-1940 (mouse) (UniProt P11881); assay: fluorescence polarisation
[3] = target: FITC-IP3R1^1904-1940 (mouse) (UniProt P11881); assay: fluorescence polarisation
HS-IP3R1 = type: binding, mouse; settings: PBS / 0.1% BSA, 16h at 4°C, anti-IP3R1^1884-1903 IP, immunoblot
How it was run: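 His-SUMO-tagged mouse Bok and IP3R1 fragments, plus an HA-tag control, are expressed in E. coli BL21-CodonPlus(DE3)-RIPL. Cells are grown at 37°C to OD600 ~0.6, then induced with 1 mM IPTG for ~18 h at 16°C. Protein is purified on Ni-NTA in pH 7.4 phosphate buffer and eluted with 400 mM imidazole. Mixtures are immunoprecipitated with rabbit anti-IP3R1 (aa 1884-1903) and probed by immunoblot.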

Bcl-xL: Bcl-2 family protein reported to interact with IP3Rs
strength of interaction with IP3R1 relative to Bok (IP3R1): much less strongly than Bok

IP3R1-HA^Δ1916-1917: IP3R1-HA deletion mutant, Bok binding-deficient
co-IP of 3F-Bok^WT (3F-Bok^WT): failed to co-IP 3F-Bok^WT

Bcl-2: Bcl-2 family protein reported to interact with IP3Rs
strength of interaction with IP3R1 relative to Bok (IP3R1): much less strongly than Bok

{FITC-Ahx}-KKAKEPTTQITEEVRDQLLEASAATRKAFTTFRREADPDDHYQ (N-terminus assumed) [FITC-IP3R1^1898-1940]
binding to HS-HA (in words) (HS-HA): but not negative control HS-HA | binding to HS-Bok (in words) (HS-Bok): bound with high affinity

IP3R1-HA^Δ1920-1921: IP3R1-HA deletion mutant
co-IP of 3F-Bok^WT (3F-Bok^WT): failed to co-IP 3F-Bok^WT

IP3R1-HA^ΔTM, Δ1916-1917: lacks TM domains and the ability to bind Bok
localization upon co-transfection of 3F-Bok^WT (HEK-3KO cells): an effect not seen

IP3R1-HA^Δ1917: IP3R1-HA deletion mutant
co-IP of 3F-Bok^WT (3F-Bok^WT): failed to co-IP 3F-Bok^WT

IP3R1-HA^Δ1909-1941: IP3R1-HA construct with the largest deletion
co-IP of 3F-Bok^WT (3F-Bok^WT): did not co-IP 3F-Bok^WT

IP3R1-HA^WT: mouse IP3R1 tagged at the C-terminus with an HA epitope
localization on co-expression of IP3R1-HA^WT and 3F-Bok^WT (HEK-3KO cells): the same localization is maintained | localization, expressed alone (HEK-3KO cells): localize completely to membranes | co-IP of 3F-Bok^WT (3F-Bok^WT): allowed for efficient co-IP of 3F-Bok^WT

FITC-IP3R1^1907-1921: shorter peptide which encompasses just the ANCHOR2 "peak" shown in Figure 1C (ITEEVRDQLLEASAA; also: FITC-conjugated, position not given here)
binding to HS-Bok (in words) (HS-Bok): does not bind to HS-Bok at all

IP3R1-HA^ΔTM: contains amino acids 1-2264 of IP3R1
co-IP of cytosolic 3F-Bok^ΔTM and IP3R1-HA^ΔTM (3F-Bok^ΔTM): strongly co-IP | localization upon co-transfection of 3F-Bok^WT (HEK-3KO cells): becomes more membrane-associated | localization, expressed alone (HEK-3KO cells): predominantly cytosolic

HS-Bok (from UniProt O35425 1-213) (natural protein)
Kd [1]: 265 nM | Kd [2]: 64 nM | Kd [3]: 398 nM

B1: HS-Bok: bacterially expressed, His-sumo (HS) tagged mouse Bok (protein, UniProt O35425 1-213, looked up)
Bcl-2-related ovarian killer …: T1 sequence (O35425 1-213)
modifications: His-SUMO tag
co-IP with HS-IP3R1 (HS-IP3R1): strong co-IP

B2: 3F-Bok^WT: Bok from mouse tagged at the N-terminus with a 3xFlag epitope (protein)
chain: T1 sequence (O35425 1-213)
modifications: left off: 3xFlag, N-terminal, kept
localization on co-expression of IP3R1-HA^WT and 3F-Bok^WT (HEK-3KO cells): the same localization is maintained, with an increase in Bok expression level | localization, expressed alone (HEK-3KO cells): localize completely to membranes

B3: 3F-Bok^ΔTM: contains amino acids 1-187 of Bok (protein)
chain: MEVLRRSSVFAAEIMDAFDRSPTDKELVAQAKALGREYVHARLLRAGLSWSAPERASPAPGGRLAEVCTVLLRLGDELEQIRPSVYRNVARQLHIPLQSEPVVTDAFLAVAGHIFSAGITWGKVVSLYSVAAGLAVDCVRQAQPAMVHALVDCLGEFVRKTLATWLRRRGGWTDVLKCVVSTDPGFR
modifications: left off: 3xFlag, N-terminal, kept
localization, expressed alone (HEK-3KO cells): predominantly cytosolic
